Experimental findings from publication PMC9073653 (RSC Advances, 2019) are described below.

One assay relates to human fibroblasts (HAF). Put plainly: SRB cytotoxicity assay, human fibroblasts HAF. The settings on record: Fibroblast, 96 h, read-out: IC50 HAF. Type of assay: cell-based.
Assay [1] relates to DU145, PC3 and PC3M cell lines. Put plainly: SRB antiproliferative assay, CRPC cell lines together. Type of assay: cell-based, human. The settings on record: across DU145, PC3 and PC3M. For orientation: Sulforhodamine B stains cellular protein and so reports cell mass.
In assay [2] the test system is DU145 cells. Put plainly: Transwell migration assay. In kind it is cell-based, human. The settings on record: 10 μM, 24 h.
Assay [3] deals with DU145 cells. Put plainly: Wound healing migration assay. The note with it: 10 μM, 24 h. Type of assay: cell-based, human.
For the next assay, the system named is LNCaP cells. Put plainly: SRB antiproliferative assay, LNCaP. In kind it is cell-based. The note with it: Homo sapiens, read-out: IC50 LNCaP. Summed up:
(§1)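 AR-positive human prostate cancer line, tested in vitro for antiproliferative activity by sulforhodamine B (SRB) staining, with IC50 as the read-out.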

In assay [4] the test system is DU145 cells. Put plainly: Cell cycle analysis by PI staining and flow cytometry. Type of assay: cell-based, human. The note with it: 10 μM, 24 h, control 9.66%. In general terms: In flow cytometry, cells or beads pass a laser one at a time.
In the next assay the test system is 22RV1 cells. Put plainly: SRB antiproliferative assay, 22RV1. Type of assay: cell-based. The settings on record: Homo sapiens, 22Rv1, read-out: IC50 22RV1. A digest of the protocol: as §1
The subject of assay [5] is PARP and CL.PARP in DU145 cells. Put plainly: Western blot of PARP and cleaved PARP. Type of assay: cell-based, human. A general note: A western blot detects proteins with antibodies after separation by electrophoresis.
In the next assay the test system is PC3 cells. Put plainly: SRB antiproliferative assay, PC3. Type of assay: cell-based, human. The note with it: in PC3 cells.
The test system of assay [6] is DU145 cells. Put plainly: SRB antiproliferative assay, DU145. Type of assay: cell-based, human. The settings on record: in DU145 cells.

One may read the IC50 as the concentration that inhibits the measured activity by half. Regarding `C[C@]1([N+](=O)[O-])C(=O)c2cc(C(F)(F)F)ccc2O[C@@H]1CC(=O)NC12CC3CC(CC(C3)C1)C2` [Compound 35], the 50% inhibitory concentration (IC50) in the assay on human fibroblasts (HAF) was greater than 100 µM.
On to `CCCCNC(=O)C[C@H]1Oc2ccccc2C(=O)[C@]1(C)[N+](=O)[O-]` [Compound 15], for which, in the assay with human fibroblasts (HAF), the IC50 was greater than 100 µM.
Take `C[C@]1(N)C(=O)c2cc(F)ccc2O[C@@H]1CC(=O)NC12CC3CC(CC(C3)C1)C2` [Compound 44]: in the assay with human fibroblasts (HAF), the IC50 is greater than 100 µM.
Consider `C[C@]1([N+](=O)[O-])C(=O)c2cc(F)ccc2O[C@@H]1CC(=O)NC12CC3CC(CC(C3)C1)C2` [Compound 36], for which, in [1], the “times more potent than the positive compound cisplatin” value is 2.3–19.4 times. In addition, the “migration rate in comparison with control” value in the assay on DU145 cells [2] came to 23.94%. The “cell migration ability, wound healing” value with DU145 cells [3] is “notably inhibited”. In addition, the IC50 with LNCaP cells was 4.4 µM; in the assay with 22RV1 cells, 7.43 µM; in the assay on human fibroblasts (HAF), greater than 100 µM. For the same compound, in the assay on DU145 cells [4], the “percentage of G2/M phase cells” value came out at 0%. Further, the “expression of PARP and CL.PARP” value in [5] is listed as “promote the PARP to CL. PARP”.
Turning to `C[C@]1([N+](=O)[O-])C(=O)c2ccccc2O[C@@H]1CC(=O)NCC1CCCCC1` [Compound 31], in the assay with human fibroblasts (HAF), the IC50 is greater than 100 µM.
The same measure, in the same setting: the same measure for `C[C@]1([N+](=O)[O-])C(=O)c2cc(Br)ccc2O[C@@H]1CC(=O)NC12CC3CC(CC(C3)C1)C2` [Compound 38]: 3.67 ± 0.56 µM; for `C[C@]1([N+](=O)[O-])C(=O)c2ccccc2O[C@@H]1CC(=O)NNc1nc2ccccc2s1` [Compound 26]: greater than 100 µM; for `CC[C@]1([N+](=O)[O-])C(=O)c2ccccc2O[C@@H]1CC(=O)NC12CC3CC(CC(C3)C1)C2` [Compound 33]: greater than 100 µM.
Turning to `CC(C)(C)NC(=O)C[C@H]1Oc2ccccc2C(=O)[C@]1(C)[N+](=O)[O-]` [Compound 16], in the assay on human fibroblasts (HAF), the IC50 is greater than 100 µM.
`CN(C)C(=O)C[C@H]1Oc2ccccc2C(=O)[C@]1(C)[N+](=O)[O-]` [Compound 28]: the IC50 in the assay with human fibroblasts (HAF) was greater than 100 µM.
Same read-out and setting: to `C[C@]1([N+](=O)[O-])C(=O)c2ccccc2O[C@@H]1CC(=O)Nc1nccs1` [Compound 22] belongs greater than 100 µM; to `C[C@]1([N+](=O)[O-])C(=O)c2ccccc2O[C@@H]1CC(N)=O` [Compound 11], greater than 100 µM; to `C[C@]1([N+](=O)[O-])C(=O)c2ccccc2O[C@@H]1CC(=O)OCc1ccccc1` [Compound 10], greater than 100 µM.
The same measure, in the same setting: to `CC[C@]1([N+](=O)[O-])C(=O)c2ccccc2O[C@@H]1CC(=O)NC1CCCCC1` [Compound 34] belongs greater than 100 µM; to `C[C@]1([N+](=O)[O-])C(=O)c2ccccc2O[C@@H]1CC(=O)Nc1ccccc1` [Compound 20], greater than 100 µM; to `C[C@]1([N+](=O)[O-])C(=O)c2ccccc2O[C@@H]1CC(=O)Nc1ccc2[nH]ccc2c1` [Compound 24], greater than 100 µM.
The same measure, in the same setting: the same measure for `C#CCNC(=O)C[C@H]1Oc2ccccc2C(=O)[C@]1(C)[N+](=O)[O-]` [Compound 14]: greater than 100 µM; for `C[C@]1([N+](=O)[O-])C(=O)c2ccccc2O[C@@H]1CC(=O)Nc1ncccn1` [Compound 23]: greater than 100 µM; for `C[C@]1([N+](=O)[O-])C(=O)c2ccccc2O[C@@H]1CC(=O)NCc1ccccc1` [Compound 21]: greater than 100 µM.
As to `CCNC(=O)C[C@H]1Oc2ccccc2C(=O)[C@]1(C)[N+](=O)[O-]` [Compound 13], the IC50 with human fibroblasts (HAF) is greater than 100 µM.
On the same count and under the same terms, to `C[C@]1([N+](=O)[O-])C(=O)c2ccccc2O[C@@H]1CC(=O)NC1CCCC1` [Compound 29] belongs greater than 100 µM.
Same read-out and setting: the same measure for `C[C@]1([N+](=O)[O-])C(=O)c2cccc(F)c2O[C@@H]1CC(=O)NC12CC3CC(CC(C3)C1)C2` [Compound 43]: greater than 100 µM; for `CN(C(=O)C[C@H]1Oc2ccccc2C(=O)[C@]1(C)[N+](=O)[O-])C1CCCCC1` [Compound 27]: greater than 100 µM; for `C[C@]1([N+](=O)[O-])C(=O)c2c(F)cccc2O[C@@H]1CC(=O)NC12CC3CC(CC(C3)C1)C2` [Compound 41]: greater than 100 µM.
Take `C[C@]1([N+](=O)[O-])C(=O)c2cc(Cl)ccc2O[C@@H]1CC(=O)NC12CC3CC(CC(C3)C1)C2` [Compound 37]: the IC50 in the assay on human fibroblasts (HAF) was greater than 100 µM.
Regarding `C[C@]1([N+](=O)[O-])C(=O)c2ccccc2O[C@@H]1CC(=O)NC12CC3CC(CC(C3)C1)C2` [Compound 19], the “more potent antiproliferative activity than cisplatin” value in the assay on PC3 cells is listed as 5.9 fold; with DU145 cells [6], 1.6 fold. Further, in the assay with human fibroblasts (HAF), the IC50 was greater than 100 µM.
Consider `C[C@]1([N+](=O)[O-])C(=O)c2ccc(F)cc2O[C@@H]1CC(=O)NC12CC3CC(CC(C3)C1)C2` [Compound 42], for which the half-inhibitory concentration (IC50) in the assay with human fibroblasts (HAF) was greater than 100 µM.
Still for that read-out and setting: the same measure for `CC12CC3CC(C)(C1)CC(NC(=O)C[C@H]1Oc4ccccc4C(=O)[C@]1(C)[N+](=O)[O-])(C3)C2` [Compound 32]: greater than 100 µM; for `C[C@]1([N+](=O)[O-])C(=O)c2ccccc2O[C@@H]1CC(=O)NC1CCCCC1` [Compound 18]: greater than 100 µM; for `CCCCCCCCNC(=O)C[C@H]1Oc2ccccc2C(=O)[C@]1(C)[N+](=O)[O-]` [Compound 17]: greater than 100 µM.
On the same count and under the same terms, the same measure for `CNC(=O)C[C@H]1Oc2ccccc2C(=O)[C@]1(C)[N+](=O)[O-]` [Compound 12]: greater than 100 µM; for `C#CCOC(=O)C[C@H]1Oc2ccccc2C(=O)[C@]1(C)[N+](=O)[O-]` [Compound 6]: greater than 100 µM.
Same read-out and setting: the same measure for `CC(=O)O[C@@]12CO[C@@H]1C[C@H](O)[C@@]1(C)C(=O)[C@H](O)C3=C(C)[C@@H](OC(=O)[C@H](O)[C@@H](NC(=O)OC(C)(C)C)c4ccccc4)C[C@@](O)([C@@H](OC(=O)c4ccccc4)[C@H]21)C3(C)C` [Docetaxel, reference compound]: 0.157 ± 0.031 µM.
`COc1ccc2c(c1)C(=O)[C@](C)([N+](=O)[O-])[C@@H](CC(=O)NC13CC4CC(CC(C4)C1)C3)O2` [Compound 40]: the IC50 in the assay on human fibroblasts (HAF) was greater than 100 µM.
